Publication PMC7867784 (Translational Lung Cancer Research, 2021)

Test system: Japanese patients with RET-rearranged NSCLC
Experiment: ALL-RET phase 1/2 trial: safety
Format: in vivo, human
In short: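 Adverse events were graded by NCI CTCAE v4.0, with causal relation to treatment recorded separately. Dose finding used a 3+3 de-escalation design with 3–6 patients per cohort. DLT was evaluated over the first 21-day cycle and defined as grade ≥4 thrombopenia, grade ≥3 febrile neutropenia, grade ≥4 neutropenia lasting ≥4 days, or grade ≥3 non-hematologic toxicity, with specified exceptions. Follow-up ran until January 2019.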

[1] = 600 mg BID (N=6), dose limiting toxicity
[2] = Japanese patients with RET-rearranged NSCLC

## CCc1cc2c(cc1N1CCC(N3CCOCC3)CC1)C(C)(C)c1[nH]c3cc(C#N)ccc3c1C2=O [alectinib]
600 mg BID (N=6)
  Constipation, any grade, number [causally related]: 4 [4]
  Constipation, any grade, percent: 66.7%
  Constipation, grade 1–2, number (total): 4 [4]
  Constipation, grade 1–2, number [causally related]: 4 [4]
  Constipation, grade 3, number: 0
  Constipation, grade 4, number: 0
  Creatine phosphokinase increase, any grade, number (total): 2 [2]
  Creatine phosphokinase increase, any grade, number [causally related]: 2 [2]
  Creatine phosphokinase increase, any grade, percent: 33.3%
  Creatine phosphokinase increase, grade 1–2, number (total): 1[1]
  Creatine phosphokinase increase, grade 1–2, number [causally related]: 1[1]
  Creatine phosphokinase increase, grade 4, number: 0
  Creatinine increase, any grade, number (total): 2 [2]
  Creatinine increase, any grade, number [causally related]: 2 [2]
  Creatinine increase, any grade, percent: 33.3%
  Creatinine increase, grade 1–2, number (total): 2[2]
  Creatinine increase, grade 1–2, number [causally related]: 2[2]
  Creatinine increase, grade 3, number: 0
  Creatinine increase, grade 4, number: 0
  Dysgeusia, any grade, number (total): 2 [2]
  Dysgeusia, any grade, number [causally related]: 2 [2]
  Dysgeusia, any grade, percent: 33.3%
  Dysgeusia, grade 1–2, number (total): 2 [2]
  Dysgeusia, grade 1–2, number [causally related]: 2 [2]
  Dysgeusia, grade 3, number: 0
  Dysgeusia, grade 4, number: 0
  Erythema multiforme, any grade, number (total): 1 [1]
  Erythema multiforme, any grade, number [causally related]: 1 [1]
  Erythema multiforme, any grade, percent: 16.7%
  Erythema multiforme, grade 1–2, number: 0
  Erythema multiforme, grade 4, number: 0
  Hepatic function abnormal, any grade, number (total): 2 [2]
  Hepatic function abnormal, any grade, number [causally related]: 2 [2]
  Hepatic function abnormal, any grade, percent: 33.3%
  Hepatic function abnormal, grade 1–2, number (total): 1 [1]
  Hepatic function abnormal, grade 1–2, number [causally related]: 1 [1]
  Hepatic function abnormal, grade 4, number: 0
  Lymphocyte decrease, any grade, number (total): 1 [1]
  Lymphocyte decrease, any grade, number [causally related]: 1 [1]
  Lymphocyte decrease, any grade, percent: 16.7%
  Lymphocyte decrease, grade 1–2, number: 0
  Lymphocyte decrease, grade 3, number: 0
  Lymphocyte decrease, grade 4, number (total): 1 [1]
  Lymphocyte decrease, grade 4, number [causally related]: 1 [1]
  Myalgia, any grade, number (total): 3 [3]
  Myalgia, any grade, number [causally related]: 3 [3]
  Myalgia, any grade, percent: 50.0%
  Myalgia, grade 1–2, number (total): 3 [3]
  Myalgia, grade 1–2, number [causally related]: 3 [3]
  Myalgia, grade 3, number: 0
  Myalgia, grade 4, number: 0
  Oedema peripheral, any grade, number (total): 2 [2]
  Oedema peripheral, any grade, number [causally related]: 2 [2]
  Oedema peripheral, any grade, percent: 33.3%
  Oedema peripheral, grade 1–2, number (total): 2 [2]
  Oedema peripheral, grade 1–2, number [causally related]: 2 [2]
  Oedema peripheral, grade 3, number: 0
  Oedema peripheral, grade 4, number: 0
  Rash, any grade, number (total): 1 [1]
  Rash, any grade, number [causally related]: 1 [1]
  Rash, any grade, percent: 16.7%
  Rash, grade 1–2, number: 0
  Rash, grade 4, number: 0
  Thromboembolic event, any grade, number (total): 1 [1]
  Thromboembolic event, any grade, number [causally related]: 1 [1]
  Thromboembolic event, any grade, percent: 16.7%
  Thromboembolic event, grade 1–2, number: 0
  Thromboembolic event, grade 4, number: 0
[1]
  Creatine phosphokinase increase, grade 3, number (total): 1[1]*
  Creatine phosphokinase increase, grade 3, number [causally related]: 1[1]*
  Erythema multiforme, grade 3, number (total): 1 [1]*
  Erythema multiforme, grade 3, number [causally related]: 1 [1]*
  Hepatic function abnormal, grade 3, number (total): 1 [1]*
  Hepatic function abnormal, grade 3, number [causally related]: 1 [1]*
  Rash, grade 3, number (total): 1 [1]*
  Rash, grade 3, number [causally related]: 1 [1]*
  Thromboembolic event, grade 3, number (total): 1 [1]*
  Thromboembolic event, grade 3, number [causally related]: 1 [1]*
600 mg BID, out of 6 patients
  patients whose treatment was discontinued due to DLTs: 2
[2]
  MTD (maximum tolerated dose): 450 mg BID
  recommended dose (RD) for phase 2: 450 mg BID
Cohort 1, 600 mg BID
  DLTs observed in case S1-3: grade 3 rash and hepatic function abnormal
  DLTs observed in case S1-4: grade 3 erythema multiforme and thromboembolic event
Phase 1 cohort 1, 600 mg BID, 6 patients
  number of dose-limiting toxicities (DLTs): 5
Phase 1 cohort 1, 600 mg BID, of 6 patients
  patients with DLTs: 3
Phase 1 cohort 2, 450 mg BID, 3 patients
  DLTs: no DLTs
Phase 2, 450 mg BID
  grade 3 adverse events including pneumonitis: 4%
